Screens (PubChem)
Hits are enriched below; roughly 2.5% of the tested compounds scored in any of these assays.
TCR CD3 inh: human TCR-CD3 binding inhibition; 360,000 tested, 0.37% active; TAMRA-labeled TCR probe fluorescence, biochemical; AID 651800; inhibition, % at 9.4 µM;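 note: recombinant mutant TCR 2C K166C tagged with TAMRA read by polarization; 0% = receptor in buffer alone and 100% = receptor with positive control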
HTRA1 inhibitor: inhibitors of human serine peptidase HTRA1 | AID 504803 | Q92743 | recombinant HTRA1, FP-rhodamine activity-based probe, fluorescence polarization | inhibition, % at 5.96 µM | 340,000 tested, 0.5% active; in the data active = inhibition above about 36%;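 note: 0% = enzyme with DMSO and 100% = wells lacking enzyme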
mABHD4 FP: inhibits mouse alpha/beta hydrolase domain 4 | purified mABHD4, FP-Rh probe fluorescence polarization | 370,000 tested, 0.54% active | Q8VD66 | AID 720543 | inhibition, % at 8.92 µM;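 active = inhibition exceeding the mean over every tested compound plus 3 SD, cut at about 30% in these data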;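 note: 0% = plate median of compound wells and 100% = S159A mutant with DMSO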
Target sequence (Q8VD66 whole entry, looked up, the tested form may be a part): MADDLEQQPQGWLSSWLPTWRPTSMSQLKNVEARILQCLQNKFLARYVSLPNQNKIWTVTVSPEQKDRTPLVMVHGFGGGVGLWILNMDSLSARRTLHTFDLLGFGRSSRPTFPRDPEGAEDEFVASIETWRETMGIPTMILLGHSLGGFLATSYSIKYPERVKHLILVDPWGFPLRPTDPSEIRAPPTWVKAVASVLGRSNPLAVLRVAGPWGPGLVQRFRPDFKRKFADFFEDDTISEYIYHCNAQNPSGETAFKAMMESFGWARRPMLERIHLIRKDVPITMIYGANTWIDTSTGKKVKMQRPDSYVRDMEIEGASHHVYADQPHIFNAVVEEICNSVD
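Doses – 8.92 µM, single dose · Material – wild-type mouse ABHD4 protein · Replication – single well per compound (singlicate) · Measure – percent inhibition of probe binding, normalized to plate controls · Schedule – 45 min compound pre-incubation plus 60 min probe step, 25 °C · Detection – fluorescence polarization with parallel and perpendicular emission, 525/598 nm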
SIAE primary: human SIAE inhibition, primary screen; Q9HAT2; SIAE FP-Rh probe binding, fluorescence polarization; inhibition, % at 9.66 µM; 370,000 tested, 0.69% active; AID 1053197;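 active = inhibition above a cutoff: mean of compounds within the control limits plus 3 SD of those, cut at about 17% in these data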;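 note: 0% = plate median of compound wells and 100% = probe without SIAE protein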
rCAG binder: r(CAG) repeat RNA binding; AID 651821; 370,000 tested, 1.3% active; TO-PRO-1 dye displacement fluorescence; inhibition, % at 3 µM;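 active = inhibition above the plate cutoff, the mean of all test compounds on that plate plus 3 SD, cut at about 35% in these data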;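 note: 0% = DMSO alone and 100% = 100 µM mitoxantrone as full dye displacement; higher means more dye released from RNA so lower well fluorescence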
HTRA1 inh conf: confirmation of human HTRA1 inhibitors; shares compounds with HTRA1 inhibitor; recombinant HTRA1, FP-rhodamine activity-based probe, fluorescence polarization; inhibition, % at 5.96 µM; 1,600 tested, 66% active;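 active = mean inhibition over three repeats above a set limit taken from the earlier primary screen, cut at about 37% in these data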;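 note: 0% = HTRA1 with DMSO and 100% = wells lacking HTRA1; inhibitors block probe binding so polarization drops and inhibition rises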
BSA TAMRA ctr: BSA probe counter-screen for TCR-CD3 inhibitors. shares compounds with TCR CD3 inh. TAMRA-labeled BSA probe fluorescence counterscreen. inhibition, % at 9.4 µM. 1,200 tested, 10% active. AID 652035; in the data active = inhibition above about 23%;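 note: 0% = buffer low control and 100% = reference high control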
TCR-CD3 conf: TCR-CD3 interaction inhibition, confirmation | 1,200 tested, 48% active | TAMRA-labeled TCR probe fluorescence binding assay | inhibition, % at 9.4 µM | shares compounds with TCR CD3 inh
rCAG binder conf: r(CAG) RNA repeat binding, confirmation | shares compounds with rCAG binder | TO-PRO-1 dye displacement fluorescence | inhibition, % at 3 µM | 4,300 tested, 70% active | AID 652065;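 active = inhibition above a per-plate cutoff, the mean inhibition of sample wells plus 3 SD, cut at about 35% in these data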;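 note: loss of TO-PRO-1 fluorescence as compound displaces dye from 1x1 AA loop RNA; 0% = DMSO only wells and 100% = 100 µM mitoxantrone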
dCAG dye counter: DNA CAG dye complex inhibition counter-screen. shares compounds with rCAG binder. d(CAG) DNA oligo TO-PRO-1 dye displacement, fluorescence. inhibition, % at 3 µM. 4,300 tested, 94% active. AID 652068;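 active = inhibition above its plate's cutoff, the mean test-well inhibition plus 3 SD, cut at about 4.8% in these data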;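 note: 0% = DNA dye mix with DMSO and 100% = 100 µM mitoxantrone; hits displace the dye from DNA and so lower well fluorescence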
ABHD4 confirm: confirmation of mouse ABHD4 inhibitors; inhibition, % at 8.92 µM; shares compounds with mABHD4 FP; purified mABHD4, FP-Rh probe fluorescence polarization; AID 720658; 1,800 tested, 55% active;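 active = mean inhibition across replicates above the hit cutoff set in the primary screen, cut at about 30% in these data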;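 note: 0% = wild-type ABHD4 with DMSO and 100% = catalytically dead S159A mutant with DMSO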
Starred values were filed as active, the others as inactive; · = not tested or not shown; + = active, no number. Cut-off read from the data, not from the text of the source, unless noted: active = inhibition above about 19%; inactive = the rest.

SMILES | TCR CD3 inh | HTRA1 inhibitor | mABHD4 FP | SIAE primary | rCAG binder | HTRA1 inh conf | ABHD4 confirm | others
Cc1ccc2oc(C(=O)Nc3ccc(S(=O)(=O)Nc4onc(C)c4C)cc3)cc(=O)c2c1 | 5 | 6 | 0 | -6 | 16 | · | ·
Cc1cc(C(=O)NNC(=O)Cc2ccc(Cl)cc2)c(C)o1 | 1 | -6 | 1 | 3 | 3 | · | ·
O=C1CC(=O)N2CCSC2=N1 | 4 | 1 | -1 | -5 | 1 | · | ·
NS(=O)(=O)c1cc2c(cc1Cl)NC(CSCc1ccccc1)=NS2(=O)=O | 0 | 5 | -9 | -8 | 9 | · | ·
CN(C(=O)c1ccc(NC(=O)C2CCCN(C(=O)OC(C)(C)C)C2)cc1)C1CCCC1 (stereo unspecified) | -4 | -9 | 4 | 2 | -1 | · | ·
Cc1ccc2c(c1)-c1ccccc1S(=O)(=O)N2 | 2 | -3 | 6 | -1 | 4 | · | ·
O=C(O)c1cc(N2N=C(C(F)(F)F)/C(=C/C=C/c3ccco3)C2=O)ccc1Cl | 26* | 41* | 58* | 5 | 89* | 14 | · | BSA TAMRA ctr=13;TCR-CD3 conf=34*;rCAG binder conf=93*;dCAG dye counter=76*
O=c1cc(-c2ccc(O)c(-c3c(O)cc(O)c4c(=O)cc(-c5ccc(O)cc5)oc34)c2)oc2cc(O)cc(O)c12 | 8 | 40* | -76 | -30 | 92* | 76* | · | rCAG binder conf=79*;dCAG dye counter=53*
Cc1cc(/C=N/n2c(COc3ccccc3)nc3ccccc3c2=O)c(O)c([N+](=O)[O-])c1 | 39* | 41* | 16 | 24* | 66* | 54* | · | BSA TAMRA ctr=35*;TCR-CD3 conf=56*;rCAG binder conf=63*;dCAG dye counter=27*
O=C(N/N=C/c1cc(Br)c(O)c(Br)c1O)c1ccc2c(c1)OCCO2 | 25* | 44* | 49* | 14 | 18 | 41* | 58* | BSA TAMRA ctr=-33;TCR-CD3 conf=20*
CCCC(=O)C1=C(c2ccccc2)C(C#N)(C#N)C(C#N)=C1N | 1 | 38* | 38* | 13 | 32 | 55* | 22
CN(C)/C=C/C(=O)c1ccc(S(=O)c2ccccc2)cc1 (stereo unspecified) | 2 | 2 | 1 | -1 | 6 | · | ·
CN(C)c1cc2c(c(N(C)C)c1)C(=O)c1ccccc1C2=O | -5 | 41* | 41* | 0 | 8 | 50* | 33*
O=[N+]([O-])c1cc2no[n+]([O-])c2cc1N1CCCCC1 | 15 | 77* | 55* | 11 | 44* | 32 | 51* | rCAG binder conf=7;dCAG dye counter=3
CCOc1cccc(/C=N/NC(=S)Nc2ccccc2[N+](=O)[O-])c1O | 31* | 54* | 27 | 7 | 35* | 51* | · | BSA TAMRA ctr=-4;TCR-CD3 conf=15;rCAG binder conf=35*;dCAG dye counter=15*
Cc1cccc(Nc2nc(-c3ccc(O)c(O)c3)cs2)n1 | -1 | 60* | 34* | 4 | 20 | 59* | 57*
CCN(CC)c1ccc(N=Cc2c(C)[nH]c3ccccc23)cc1 | -5 | 50* | 36* | 14 | 4 | 22 | 30*
O=S(=O)(Cc1ccc(Cl)cc1)C1CCCCC1O (stereo unspecified) | -3 | 4 | -8 | -4 | 3 | · | ·
NC(=O)c1cc(N)ccc1N1CCCC1 | 19 | 25 | 17 | 8 | 29 | · | ·
Cc1cccnc1Nc1nc(-c2ccc(O)c(O)c2)cs1 | 17 | 81* | 35* | -6 | 38* | 70* | 43* | rCAG binder conf=54*;dCAG dye counter=19*
O=[N+]([O-])c1cccc(/C=N/n2cnnc2)c1O | 0 | 0 | 2 | 2 | 13 | · | ·
O=C(N/N=C/c1cccnc1)c1ccc(Cn2cc([N+](=O)[O-])cn2)o1 | -1 | -9 | -2 | 0 | 1 | · | ·
O=C(NC1CCN(Cc2ccccc2)CC1)C1CCN(S(=O)(=O)c2ccc(Cl)cc2)CC1 | 3 | 4 | 0 | 5 | -6 | · | ·
O=C(O)c1ccc(/C=N/NC(=O)c2cc3ccccc3cc2O)cc1 | 1 | 42* | 31* | 13 | 47* | 16 | -6 | rCAG binder conf=23;dCAG dye counter=7.6*
Cc1cccc2sc(NNC(=O)c3ccc(S(=O)(=O)N4CCc5ccccc5C4)cc3)nc12 | 5 | 45* | 5 | 13 | 54* | 33 | · | rCAG binder conf=59*;dCAG dye counter=30*
SMILES | TCR CD3 inh | HTRA1 inhibitor | mABHD4 FP | SIAE primary | rCAG binder | HTRA1 inh conf | ABHD4 confirm | others
CN1CCN(C2=C(Cl)C(=O)c3ccccc3C2=O)CC1 | 15 | 50* | 37* | 13 | 11 | 48* | 32*
CCCCCCCCCCCCCCCC[N+](C)(C)CC | 4 | 61* | 47* | 0 | 6 | 167* | 60*
N#C/C(=C\c1ccc(O)c(O)c1)C(=O)NCCCc1ccccc1 | 2 | 66* | 34* | 14 | 22 | 77* | 52*
O=C(C=C(O)c1ccc(Cl)cc1)C(=O)NNC(=O)C(O)(c1ccccc1)c1ccccc1 | 7 | 41* | -8 | -12 | 71* | 36* | · | rCAG binder conf=36*;dCAG dye counter=12*
Cc1ccccc1NC(=O)CSc1nc2[nH]c(=O)cc(O)c2s1 | 5 | -2 | 12 | 0 | 24 | · | ·
Cc1ccc2oc(-c3cccc(NC(=S)NC(=O)c4cccs4)c3)nc2c1 | 0 | -3 | 6 | -3 | 1 | · | ·
O=C(O)c1cc(O)c2c(c1)[C@H]([C@H]1c3cc(C(=O)O)cc(O)c3C(=O)c3c(O[C@@H]4O[C@H](CO)[C@@H](O)[C@H](O)[C@H]4O)cccc31)c1cccc(OC3O[C@H](CO)[C@@H](O)[C@H](O)[C@H]3O)c1C2=O (stereo partly specified) | 137* | 40* | 60* | 74* | 100* | 19 | 5 | BSA TAMRA ctr=-14;TCR-CD3 conf=135*;rCAG binder conf=99*;dCAG dye counter=90*
Clc1ccccc1C1Nc2cccc3cccc(c23)N1 | 1 | 48* | 48* | 14 | 15 | 28 | 36*
CS/C(N)=N/N=C/c1cc(C)ccc1O | 2 | 0 | 1 | 4 | 3 | · | ·
CC1=C(O)C(=O)C(c2c(C)cc(C)c(Br)c2C)=C(O)C1=O | 23* | 84* | 79* | 16 | 25 | 74* | 74* | BSA TAMRA ctr=0;TCR-CD3 conf=15
CCn1c(CSc2ncn[nH]2)nc2cc(C(=O)O)ccc21 | 8 | 10 | 2 | 7 | -2 | · | ·
Cc1ccc(-c2nc3ccc(Br)cn3c2Cc2cccc(F)c2)cc1 | -3 | · | -19 | -1 | 26 | · | ·
